One may read the Kd as the equilibrium constant for the complex coming apart.

Here are results for 13 molecules from publication PMC3125946 (Biochemistry, 2011).

One series deals with T1, MjCobY (Methanocaldococcus jannaschii, UniProt Q58517, G153D).
T1 sequence (Q58517 1-196 G153D): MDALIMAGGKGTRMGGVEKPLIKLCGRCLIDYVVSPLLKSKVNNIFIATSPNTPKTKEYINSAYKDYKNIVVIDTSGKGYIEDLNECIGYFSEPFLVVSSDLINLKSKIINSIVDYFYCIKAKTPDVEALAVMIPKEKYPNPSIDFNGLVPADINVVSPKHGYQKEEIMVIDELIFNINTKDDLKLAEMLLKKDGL
Briefly: isothermal titration calorimetry. In kind it is binding. In outline:
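Recombinant G153D variant purified by heat step (75°C, 15 min), ammonium sulfate, hydrophobic interaction, anion exchange and size-exclusion chromatography; dialysed at 4 °C against Tris-HCl 50 mM pH 8.0, NaCl 50 mM, MgCl2 10 mM, TCEP 4 mM. GTP in spent dialysate; 1 mM stock titrated by 27 injections into 18 µM protein dimers at 27 °C.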

The series “SEC” concerns the molecule itself. Briefly: SEC.

In the case of `Nc1nc2c(ncn2[C@@H]2O[C@H](COP(=O)(O)OP(=O)(O)OP(=O)(O)O)[C@@H](O)[C@H]2O)c(=O)[nH]1` [GTP], on MjCobY, the dissociation constant Kd is 400 ± 40 nM.

B1: MjCobY^G8D (enzyme, Methanocaldococcus jannaschii, UniProt Q58517 1-196, looked up)
chain: MDALIMADGKGTRMGGVEKPLIKLCGRCLIDYVVSPLLKSKVNNIFIATSPNTPKTKEYINSAYKDYKNIVVIDTSGKGYIEDLNECIGYFSEPFLVVSSDLINLKSKIINSIVDYFYCIKAKTPDVEALAVMIPKEKYPNPSIDFNGLVPAGINVVSPKHGYQKEEIMVIDELIFNINTKDDLKLAEMLLKKDGL
With B1, in the series “SEC”, the “percent dimer (Monomer:Dimer Ratio)” value stood at 67% and the “percent monomer (Monomer:Dimer Ratio)” value is 33%.

B2: MjCobY K19A (enzyme, Methanocaldococcus jannaschii, UniProt Q58517 1-196, looked up)
chain: MDALIMAGGKGTRMGGVEAPLIKLCGRCLIDYVVSPLLKSKVNNIFIATSPNTPKTKEYINSAYKDYKNIVVIDTSGKGYIEDLNECIGYFSEPFLVVSSDLINLKSKIINSIVDYFYCIKAKTPDVEALAVMIPKEKYPNPSIDFNGLVPAGINVVSPKHGYQKEEIMVIDELIFNINTKDDLKLAEMLLKKDGL
For B2, in “SEC”, the “percent dimer (Monomer:Dimer Ratio)” value came to 64% and the “percent monomer (Monomer:Dimer Ratio)” value stood at 36%.

B3: MjCobY T53S (enzyme, Methanocaldococcus jannaschii, UniProt Q58517 1-196, looked up)
chain: MDALIMAGGKGTRMGGVEKPLIKLCGRCLIDYVVSPLLKSKVNNIFIATSPNSPKTKEYINSAYKDYKNIVVIDTSGKGYIEDLNECIGYFSEPFLVVSSDLINLKSKIINSIVDYFYCIKAKTPDVEALAVMIPKEKYPNPSIDFNGLVPAGINVVSPKHGYQKEEIMVIDELIFNINTKDDLKLAEMLLKKDGL
Regarding B3, in the series “SEC”, the “percent dimer (Monomer:Dimer Ratio)” value was 24% and the “percent monomer (Monomer:Dimer Ratio)” value amounted to 76%.

B4: MjCobY D101G (enzyme, Methanocaldococcus jannaschii, UniProt Q58517 1-196, looked up)
chain: MDALIMAGGKGTRMGGVEKPLIKLCGRCLIDYVVSPLLKSKVNNIFIATSPNTPKTKEYINSAYKDYKNIVVIDTSGKGYIEDLNECIGYFSEPFLVVSSGLINLKSKIINSIVDYFYCIKAKTPDVEALAVMIPKEKYPNPSIDFNGLVPAGINVVSPKHGYQKEEIMVIDELIFNINTKDDLKLAEMLLKKDGL
Consider B4, for which, in the series “SEC”, the “percent dimer (Monomer:Dimer Ratio)” value stood at 66% and the “percent monomer (Monomer:Dimer Ratio)” value was 34%.

B5: MjCobY D83G (enzyme, Methanocaldococcus jannaschii, UniProt Q58517 1-196, looked up)
chain: MDALIMAGGKGTRMGGVEKPLIKLCGRCLIDYVVSPLLKSKVNNIFIATSPNTPKTKEYINSAYKDYKNIVVIDTSGKGYIEGLNECIGYFSEPFLVVSSDLINLKSKIINSIVDYFYCIKAKTPDVEALAVMIPKEKYPNPSIDFNGLVPAGINVVSPKHGYQKEEIMVIDELIFNINTKDDLKLAEMLLKKDGL
On to B5, for which, in the series “SEC”, the “percent dimer (Monomer:Dimer Ratio)” value was found to be 18% and the “percent monomer (Monomer:Dimer Ratio)” value turned out to be 82%.

B6: MjCobY P20A (enzyme, Methanocaldococcus jannaschii, UniProt Q58517 1-196, looked up)
chain: MDALIMAGGKGTRMGGVEKALIKLCGRCLIDYVVSPLLKSKVNNIFIATSPNTPKTKEYINSAYKDYKNIVVIDTSGKGYIEDLNECIGYFSEPFLVVSSDLINLKSKIINSIVDYFYCIKAKTPDVEALAVMIPKEKYPNPSIDFNGLVPAGINVVSPKHGYQKEEIMVIDELIFNINTKDDLKLAEMLLKKDGL
B6: in “SEC”, the “percent dimer (Monomer:Dimer Ratio)” value is 37% and the “percent monomer (Monomer:Dimer Ratio)” value amounted to 63%.

B7: MjCobY^G153D (enzyme, Methanocaldococcus jannaschii)
chain: MDALIMAGGKGTRMGGVEKPLIKLCGRCLIDYVVSPLLKSKVNNIFIATSPNTPKTKEYINSAYKDYKNIVVIDTSGKGYIEDLNECIGYFSEPFLVVSSDLINLKSKIINSIVDYFYCIKAKTPDVEALAVMIPKEKYPNPSIDFNGLVPADINVVSPKHGYQKEEIMVIDELIFNINTKDDLKLAEMLLKKDGL
As for B7, in the series “SEC”, the “percent dimer (Monomer:Dimer Ratio)” value was determined as 46% and the “percent monomer (Monomer:Dimer Ratio)” value is 54%.

B8: MjCobY E18D (enzyme, Methanocaldococcus jannaschii, UniProt Q58517 1-196, looked up)
chain: MDALIMAGGKGTRMGGVDKPLIKLCGRCLIDYVVSPLLKSKVNNIFIATSPNTPKTKEYINSAYKDYKNIVVIDTSGKGYIEDLNECIGYFSEPFLVVSSDLINLKSKIINSIVDYFYCIKAKTPDVEALAVMIPKEKYPNPSIDFNGLVPAGINVVSPKHGYQKEEIMVIDELIFNINTKDDLKLAEMLLKKDGL
Take B8: in the series “SEC”, the “percent dimer (Monomer:Dimer Ratio)” value was found to be 60% and the “percent monomer (Monomer:Dimer Ratio)” value amounted to 40%.

B9: MjCobY P94A (enzyme, Methanocaldococcus jannaschii, UniProt Q58517 1-196, looked up)
chain: MDALIMAGGKGTRMGGVEKPLIKLCGRCLIDYVVSPLLKSKVNNIFIATSPNTPKTKEYINSAYKDYKNIVVIDTSGKGYIEDLNECIGYFSEAFLVVSSDLINLKSKIINSIVDYFYCIKAKTPDVEALAVMIPKEKYPNPSIDFNGLVPAGINVVSPKHGYQKEEIMVIDELIFNINTKDDLKLAEMLLKKDGL
As to B9, in the series “SEC”, the “percent dimer (Monomer:Dimer Ratio)” value turned out to be 48% and the “percent monomer (Monomer:Dimer Ratio)” value turned out to be 52%.

B10: MjCobY R13A (enzyme, Methanocaldococcus jannaschii, UniProt Q58517 1-196, looked up)
chain: MDALIMAGGKGTAMGGVEKPLIKLCGRCLIDYVVSPLLKSKVNNIFIATSPNTPKTKEYINSAYKDYKNIVVIDTSGKGYIEDLNECIGYFSEPFLVVSSDLINLKSKIINSIVDYFYCIKAKTPDVEALAVMIPKEKYPNPSIDFNGLVPAGINVVSPKHGYQKEEIMVIDELIFNINTKDDLKLAEMLLKKDGL
For B10, in “SEC”, the “percent dimer (Monomer:Dimer Ratio)” value amounted to 86% and the “percent monomer (Monomer:Dimer Ratio)” value is 14%.

B11: MjCobY P54A (enzyme, Methanocaldococcus jannaschii, UniProt Q58517 1-196, looked up)
chain: MDALIMAGGKGTRMGGVEKPLIKLCGRCLIDYVVSPLLKSKVNNIFIATSPNTAKTKEYINSAYKDYKNIVVIDTSGKGYIEDLNECIGYFSEPFLVVSSDLINLKSKIINSIVDYFYCIKAKTPDVEALAVMIPKEKYPNPSIDFNGLVPAGINVVSPKHGYQKEEIMVIDELIFNINTKDDLKLAEMLLKKDGL
For B11, in the series “SEC”, the “percent dimer (Monomer:Dimer Ratio)” value was found to be 50% and the “percent monomer (Monomer:Dimer Ratio)” value turned out to be 50%.

B12: MjCobY Y80F (enzyme, Methanocaldococcus jannaschii, UniProt Q58517 1-196, looked up)
chain: MDALIMAGGKGTRMGGVEKPLIKLCGRCLIDYVVSPLLKSKVNNIFIATSPNTPKTKEYINSAYKDYKNIVVIDTSGKGFIEDLNECIGYFSEPFLVVSSDLINLKSKIINSIVDYFYCIKAKTPDVEALAVMIPKEKYPNPSIDFNGLVPAGINVVSPKHGYQKEEIMVIDELIFNINTKDDLKLAEMLLKKDGL
With B12, in the series “SEC”, the “percent dimer (Monomer:Dimer Ratio)” value was 26% and the “percent monomer (Monomer:Dimer Ratio)” value was determined as 74%.
